Published values of several laboratories.
Compare with care: the assays were run in different laboratories.
Target: MAP kinase-interacting serine/threonine-protein kinase 1 (MKNK1, Homo sapiens, UniProt Q9BUB5)

`CN(C)c1nccc(-c2cnc3ncccn23)n1` has a remaining binding of 67% (binding; 1 µM).
For `O=C(NCCCC1CCCCC1)c1ccc(CNC(=O)c2cnn(-c3ccccc3)c2C(F)(F)F)cc1`, the remaining binding was 98% (cell-free assay, competition with immobilised ligand; 0.1 µM).
For `Cc1cnc(Nc2ccc(C(=O)N3CCC(N4CCCC4)CC3)cc2)nc1-c1cc2ccccc2s1`, the remaining binding was 48% (binding, competition with immobilised ligand; 1 µM).
`CN(CCCC(F)(F)F)c1nccc(-c2cnn3ncccc23)n1` has a remaining binding of 100% (binding; 1 µM).
With `O=C(NCCCN1CCOCC1)c1ccc(Nc2ncc(Cl)c(-c3ccc(Cl)s3)n2)cc1` the remaining binding was 84% (binding, competition with immobilised ligand; 1 µM).
The remaining binding of `CSc1cccnc1N1CCN(Cc2nc3ccccc3[nH]2)CC1` is reported as 98% (cell-free assay, competition with immobilised ligand; 1 µM).
`c1cncc(-c2cccc(Nc3nccc(NC4CCCCC4)n3)c2)c1` has a remaining binding of 89% (binding, competition with immobilised ligand; 10 µM).
`COc1ccnn2ncc(-c3ccnc(N(C)C)n3)c12` has a remaining binding of 95% (binding; 1 µM).
The remaining binding of `O=C(c1ccc(Nc2ncc(Cl)c(-c3ccc(Cl)s3)n2)cc1)N1CCC(N2CCCC2)CC1` is reported as 45% (binding, competition with immobilised ligand; 1 µM).
`Cc1cc(C)c(-n2ccn3nc(-c4cccnc4)cc23)cc1NC(=O)c1cc(C#N)cc(S(F)(F)(F)(F)F)c1` has a remaining binding of 83.8% (cell-free assay, competition with immobilised ligand; 0.1 µM).
`C[C@@H]1CN(c2ccc3ncc(-c4ccc5[nH]nc(C6CC6)c5c4)n3n2)C[C@H](C)O1` has a remaining binding of 94% (binding, competition with immobilised ligand; 0.5 µM).
The remaining binding of `CCN1CCN(Cc2ccc(C(=O)Nc3ccc(C)c(Oc4ccc5c(c4)CC(=O)N5)c3)cc2C(F)(F)F)CC1` is reported as 100% (binding, competition with immobilised ligand; 1 µM).
For `CN(c1ccnc(CNc2nc(Nc3ccc4c(c3)CC(=O)N4)ncc2C(F)(F)F)n1)S(C)(=O)=O`, the remaining binding was 45% (cell-free assay, competition with immobilised ligand; 1 µM).
`COc1cnc(Nc2cccc(S(N)(=O)=O)c2)nc1N1CCN(c2ccccc2)C(=O)C1` has a remaining binding of 98% (binding, competition with immobilised ligand; 1 µM).
`C=CC(=O)N1CCC(C(=O)NCC(=O)N2CCN(c3nc(-c4cnc(N)nc4C(F)F)nc(N4CCOCC4)n3)CC2)CC1` gave a remaining binding of 83% (binding, competition with immobilised ligand; 1 µM).
`C[C@@H]1CCN(c2nccc(-c3cnn4ncccc34)n2)C1` gave a remaining binding of 74% (binding; 1 µM).
The remaining binding of `Nc1ncc2c(n1)-c1c([nH]c3ccc(C#CC4CC4)cc13)CCCC2` is reported as 86% (binding, competition with immobilised ligand; 1 µM).
`CN(C)c1nccc(-c2cnn3ncccc23)n1` gave a remaining binding of 100% (binding; 1 µM).
`CNC(=O)Nc1ccc2c(c1)[C@@]1(CC2)OC(=O)N(CC(=O)N(Cc2ccc(F)cc2)[C@@H](C)C(F)(F)F)C1=O` gave a remaining binding of 94% (cell-free assay, competition with immobilised ligand; 1 µM).
`c1cnn2ncc(-c3ccnc(N4CCC45COC5)n3)c2c1` gave a remaining binding of 53% (binding; 1 µM).
`COc1ncc2cc3ccccc3nc2c1C#N` has a remaining binding of 96% (cell-free assay, competition with immobilised ligand; 5 µM).
For `CS(=O)(=O)N1CCCC(NC(=O)[C@H](CCC2CCCCC2)NC(=O)c2ccc(CNC(=O)c3cnc4ccccn34)cc2)C1` (stereo partly shown), the remaining binding was 100% (cell-free assay, competition with immobilised ligand; 0.1 µM).
The remaining binding of `N[C@H]1CCN(c2nccc(-c3cnn4ncccc34)n2)C1` is reported as 90% (binding; 1 µM).
The remaining binding of `Cc1nc(Cc2cccc(C(F)(F)F)c2)sc1-c1ccc(C(N)=O)nc1` is reported as 100% (cell-free assay, competition with immobilised ligand; 1 µM).
With `O=C(NCC1CCOCC1)c1n[nH]cc1NC(=O)c1c(F)cccc1F` the remaining binding was 88% (binding, competition with immobilised ligand; 1 µM).
